Test results taken from ChEMBL document CHEMBL1914393, “Chemical scaffolds with structural similarities to siderophores of nonribosomal peptide-polyketide origin as novel antimicrobials against Mycobacterium tuberculosis and Yersinia pestis” (Bioorg Med Chem Lett, 2011).
pIC50: −log10 of the molar value. Values after ≈ are worked out from the molar mass of the structure shown. Active and inactive are the calls of the source.

Experiments:
HeLa = assay: Cytotoxicity against human HeLa cells at 16 uM after 24 hrs by ATPLite assay; format: cell-based
Method in brief: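 HeLa cells in 96-well format, read with an ATPLite reagent-based viability assay. Cell–compound contact lasted 4 hr or 24 hr, and viability was expressed relative to untreated controls.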

[1] = test system: Mycobacterium tuberculosis; assay: Ratio of IC50 for Mycobacterium tuberculosis H37Rv in GASTD medium supplemented with 100 uM FeCl3 to IC50 for Mycobacterium tuberculosis H37Rv in Fe-deficient GASTD medium; format: functional
Method in brief: (§1)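 Virulent H37Rv, twofold microdilution in iron-limiting GASTD or GASTD plus 100 μM FeCl3, started at OD600 0.001 from deferrated stocks. Compounds were added in DMSO (0.5% final) up to 500 μM or the solubility limit. Cultures sat stationary for 10 days at 37 °C, read at OD600. IC50 from sigmoidal fits to triplicates; MIC90 is the lowest concentration giving ≥90% inhibition versus DMSO controls. Ratios are +Fe/GASTD.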

Yersinia pestis [2] = assay: Antimicrobial activity against Yersinia pestis KIM6-2082.1+ in PMHD medium supplemented with 100 uM FeCl3 after 26 hrs by spectrophotometric analysis; format: functional, organism-based
[3] = test system: Mycobacterium tuberculosis; assay: Bactericidal activity against Mycobacterium tuberculosis H37Rv in GASTD medium at 2 times MIC after 30 days by colony counting; format: functional, organism-based
Method in brief: (§2)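 Duplicate GASTD cultures were treated and incubated as in the growth assay (37 °C, 10 days), then serial 10-fold dilutions were plated on Middlebrook 7H11. Colonies were counted after 30 days at 37 °C and reported as CFU/mL. Bactericidal was defined as >99% killing relative to inoculum.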

[4] = test system: Mycobacterium tuberculosis; assay: Ratio of MIC90 for Mycobacterium tuberculosis H37Rv in GASTD medium supplemented with 100 uM FeCl3 to MIC90 for Mycobacterium tuberculosis H37Rv in Fe-deficient GASTD medium; format: functional; method in brief: as §1
[5] = test system: Mycobacterium tuberculosis; assay: Antimicrobial activity against Mycobacterium tuberculosis H37Rv in GASTD medium supplemented with 100 uM FeCl3 after 10 days by spectrophotometric analysis; format: functional, organism-based; conditions: 240 h; method in brief: as §1
[6] = test system: Mycobacterium tuberculosis; assay: Antimicrobial activity against Mycobacterium tuberculosis H37Rv in GASTD medium after 10 days by spectrophotometric analysis; format: functional, organism-based; conditions: 240 h; method in brief: as §1
Yersinia pestis [7] = assay: Antimicrobial activity against Yersinia pestis KIM6-2082.1+ in PMHD medium after 26 hrs by spectrophotometric analysis; format: functional, organism-based
Yersinia pestis [8] = assay: Ratio of IC50 for Yersinia pestis KIM6-2082.1+ in PMHD medium supplemented with 100 uM FeCl3 to IC50 for Yersinia pestis KIM6-2082.1+ in Fe-deficient PMHD medium; format: functional
Yersinia pestis [9] = assay: Ratio of MIC90 for Yersinia pestis KIM6-2082.1+ in PMHD medium supplemented with 100 uM FeCl3 to IC50 for Yersinia pestis KIM6-2082.1+ in Fe-deficient PMHD medium; format: functional
Yersinia pestis [10] = assay: Bactericidal activity against Yersinia pestis KIM6-2082.1+ in PMHD medium at 2 times MIC after 3 days by colony counting; format: functional, organism-based
[11] = test system: Mycobacterium tuberculosis; assay: Bactericidal activity against Mycobacterium tuberculosis H37Rv in GASTD medium at MIC after 30 days by colony counting; format: functional, organism-based; method in brief: as §2
Yersinia pestis [12] = assay: Bactericidal activity against Yersinia pestis KIM6-2082.1+ in PMHD medium at MIC after 3 days by colony counting; format: functional, organism-based

Row | SMILES | Activity (HeLa) [%] | Ratio IC50 [1] | pIC50 (Yersinia pestis [2]) | MIC90 (Yersinia pestis [2]) [µM] | Activity [3] | Ratio [4] | pIC50 [5] | MIC90 [5] [µM] | pIC50 [6] | MIC90 [6] [µM] | pIC50 (Yersinia pestis [7]) | MIC90 (Yersinia pestis [7]) [µM] | Ratio IC50 (Yersinia pestis [8]) | Ratio (Yersinia pestis [9]) | Activity (Yersinia pestis [10]) | Activity [11] | Activity (Yersinia pestis [12])
1 | Cc1ccccc1[C@@H]1CC(c2ccccc2O)=NN1C(N)=S | 24 | 1 | < 4.51 | > 31 | Active | 1 | 5.15 | 16 (≈ 4.98 µg/mL) | 5.15 | 16 (≈ 4.98 µg/mL) | < 4.21 | > 63 |  |  |  |  | 
2 | NC(=O)N1N=C(c2ccccc2O)C[C@H]1c1ccccc1O |  | 1 | < 3.60 | > 250 | Active | 0.5 | 4.19 | 104 (≈ 30.9 µg/mL) | 4.11 | 208 (≈ 61.8 µg/mL) | < 3.60 | > 250 |  |  |  |  | 
3 | O=C(NO)N1N=C(c2ccccc2O)C[C@H]1c1ccccc1O |  |  | < 4.51 | > 31 |  |  | < 4.49 | > 31 | 4.27 | > 63 | 5.10 | > 31 | >4 |  |  |  | 
4 | Cc1ccc(S(=O)(=O)N2N=C(c3ccccc3O)C[C@H]2c2ccc(O)cc2)cc1 |  |  | < 4.80 | > 16 |  |  | < 4.51 | > 31 | < 4.20 | > 63 | < 4.51 | > 31 |  |  |  |  | 
5 | O=C(c1ccccc1)N1N=C(c2ccccc2O)C[C@H]1c1ccc(O)cc1 |  |  | < 4.80 | > 16 |  |  | < 4.80 | > 63 | < 4.20 | > 63 | < 4.51 | > 31 |  |  |  |  | 
6 | CC(=O)N1N=C(c2ccccc2O)C[C@H]1c1ccccc1O |  |  | < 4.51 | > 31 |  |  | < 4.80 | > 16 | < 4.51 | > 32 | < 4.51 | > 31 |  |  |  |  | 
7 | O=C(c1ccccc1)N1N=C(c2ccccc2O)C[C@H]1c1ccccc1O |  | 1 | < 4.20 | > 63 |  |  | 4.01 | > 500 | 4.08 | > 500 | < 4.51 | > 31 |  |  |  |  | 
8 | Cc1ccc(S(=O)(=O)N2N=C(c3ccccc3O)C[C@H]2c2ccccc2O)cc1 |  |  | < 4.80 | > 16 |  |  | < 4.51 | > 31 | < 4.20 | > 63 | < 4.51 | > 31 |  |  |  |  | 
9 | N=C(NO)N/N=C/c1ccc(O)cc1 |  | 1 | < 3.30 | > 500 | Active | 1 | 4.37 | 132 (≈ 25.6 µg/mL) | 4.37 | 222 (≈ 43.1 µg/mL) | < 3.30 | > 500 |  |  |  |  | 
10 | O=C(NO)N/N=C/c1ccc(O)cc1 |  | 0.4 | < 3.60 | > 250 | Active | 1 | 4.40 | 97 (≈ 18.9 µg/mL) | 4.01 | 146 (≈ 28.5 µg/mL) | < 3.60 | > 250 |  |  |  |  | 
11 | C/C(=N\NC(=O)NO)c1ccccc1O |  |  | < 5.70 | > 2 |  |  | < 5.10 | > 8 | < 5.10 | > 8 | < 5.40 | > 4 |  |  |  |  | 
12 | O=C(c1ccncc1)N1N=C(c2ccccc2O)C[C@H]1c1ccccc1O |  | 1 | < 4.80 | > 16 | Active | 1 | 5.10 | 16 (≈ 5.75 µg/mL) | 5.10 | 16 (≈ 5.75 µg/mL) | < 4.80 | > 16 |  |  |  |  | 
13 | NC(=S)N1N=C(c2ccccc2O)C[C@H]1c1ccccc1O |  | 1 | < 4.20 | > 63 | Active | 1 | 4.30 | 125 (≈ 39.2 µg/mL) | 4.28 | 125 (≈ 39.2 µg/mL) | 3.74 | > 250 |  |  |  |  | 
14 | CC(=O)N1N=C(c2ccccc2O)C[C@H]1c1ccc(O)cc1 |  |  | < 4.80 | > 16 |  |  | < 5.10 | > 8 | < 5.10 | > 8 | < 4.80 | > 16 |  |  |  |  | 
15 | CN[C@@H]1[C@H](O[C@H]2[C@H](O[C@H]3[C@H](O)[C@@H](O)[C@H](N=C(N)N)[C@@H](O)[C@@H]3N=C(N)N)O[C@@H](C)[C@]2(O)C=O)O[C@@H](CO)[C@H](O)[C@H]1O [STREPTOMYCIN] |  |  | 6.00 | 2 (≈ 1.16 µg/mL) |  |  |  |  |  |  | 6.00 | 1 (≈ 0.582 µg/mL) | 1 | 2 | Active |  | 
16 | O=C(NO)N1N=C(c2ccccc2O)C[C@H]1c1ccc(O)cc1 |  | 1 | < 4.51 | > 31 |  |  | 4.40 | > 31 | 4.38 | 125 (≈ 39.2 µg/mL) | 4.89 | > 31 | >2 |  |  | Active | 
17 | O=C(c1ccncc1)N1N=C(c2ccccc2O)C[C@H]1c1ccc(O)cc1 |  |  | < 5.10 | > 8 |  |  | < 5.40 | > 4 | < 5.10 | > 8 | < 5.10 | > 8 |  |  |  |  | 
18 | C/C(=N\NC(=O)NO)c1ccc(O)cc1 |  |  | < 3.30 | > 500 |  |  | < 3.30 | > 500 | < 3.30 | > 500 | < 3.30 | > 500 |  |  |  |  | 
19 | O=S(=O)(c1ccccc1)N1N=C(c2ccccc2O)C[C@H]1c1ccc(O)cc1 |  |  | < 4.51 | > 31 |  |  | < 4.51 | > 31 | < 4.20 | > 63 | < 4.80 | > 16 |  |  |  |  | 
20 | N/C(=N\O)N/N=C/c1ccccc1O |  | 1 | 3.52 | > 500 | Active | 1 | 4.82 | 26 (≈ 5.05 µg/mL) | 4.96 | 222 (≈ 43.1 µg/mL) | 4.15 | 250 (≈ 48.5 µg/mL) | 4 | >2 | Active |  | 
21 | NNC(=O)c1ccncc1 [ISONIAZID] |  | 1 |  |  | Active | 1 | 7.05 | 0.2 (≈ 0.0274 µg/mL) | 7.15 | 0.2 (≈ 0.0274 µg/mL) |  |  |  |  |  |  | 
22 | NC(=O)N1N=C(c2ccccc2O)C[C@H]1c1ccc(O)cc1 |  |  | < 4.51 | > 31 |  |  | < 4.49 | > 63 | < 4.20 | > 63 | < 4.51 | > 31 |  |  |  |  | 
23 | O=C(NO)N/N=C/c1ccccc1O |  |  | < 5.40 | > 4 |  |  | < 4.80 | > 16 | < 4.80 | > 16 | < 4.80 | > 16 |  |  |  |  | 
24 | Oc1ccc([C@@H]2CC(c3ccccc3O)=NN2)cc1 |  | 1 | < 4.51 | > 31 |  | 1 | 4.43 | 125 (≈ 31.8 µg/mL) | 4.34 | 125 (≈ 31.8 µg/mL) | 4.70 | > 31 | >2 |  |  | Active | 
25 | Oc1ccccc1C1=NN[C@H](c2ccccc2O)C1 |  | 1 | < 5.10 | > 8 | Active | 1 | 4.74 | 59 (≈ 15 µg/mL) | 4.60 | 66 (≈ 16.8 µg/mL) | 5.05 | 31 (≈ 7.88 µg/mL) |  |  |  |  | Active
26 | N=C(N)N1N=C(c2ccccc2O)C[C@H]1c1ccc(O)cc1 |  | 1 | < 4.20 | > 63 | Active | 1 | 4.59 | 76 (≈ 22.5 µg/mL) | 4.51 | 125 (≈ 37 µg/mL) | < 3.90 | > 125 |  |  |  |  | 
27 | O=S(=O)(c1ccccc1)N1N=C(c2ccccc2O)C[C@H]1c1ccccc1O |  |  | < 4.51 | > 31 |  |  | < 4.80 | > 31 | < 4.20 | > 63 | 5.10 | > 31 | >4 |  |  |  | 
